In ChEMBL document CHEMBL4152227, “Targeting mitochondria: Esters of rhodamine B with triterpenoids are mitocanic triggers of apoptosis” (Eur J Med Chem, 2018):
Calls of active or inactive are those of the source.

Legend:
FaDu = assay: Cytotoxicity against human FADU cells after 96 hrs by SRB assay; type: functional, cell-based
Summary of the method: (§1)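 Sulforhodamine B colorimetric assay after 96 h of treatment. EC50 values in µM are averaged from three independent experiments, each run in triplicate, with a 95% confidence interval. The assay cut-off is 30 µM.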

A2780 [1] = assay: Cytotoxicity against human A2780 cells after 96 hrs by SRB assay; type: functional, cell-based; settings: A2780, 96 h; summary of the method: as §1
HT-29 = assay: Cytotoxicity against human HT-29 cells after 96 hrs by SRB assay; type: functional, cell-based; settings: HT-29, 96 h; summary of the method: as §1
MCF7 = assay: Cytotoxicity against human MCF7 cells after 96 hrs by SRB assay; type: functional, cell-based; settings: MCF7, 96 h; summary of the method: as §1
NIH3T3 = assay: Cytotoxicity against mouse NIH/3T3 cells after 96 hrs by SRB assay; type: cell-based; settings: NIH3T3, 96 h; summary of the method: as §1
SW-1736 = assay: Cytotoxicity against human SW1736 cells after 96 hrs by SRB assay; type: functional, cell-based; settings: SW-1736, 96 h; summary of the method: as §1
[2] = Drug uptake in nucleus of human A2780 cells at 200 nM after 24 hrs by rhodamine 123 staining based fluorescence microscopy; type: ADME, subcellular; settings: a2780, 24 h, 0.2 µM
Summary of the method: (§2)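 A2780 ovarian carcinoma cells were incubated 24 h with 200 nM compound, then double-stained with rhodamine 123 (mitochondria, green) and Hoechst 33342 (nuclei). Fluorescence microscopy localized the compound's own red fluorescence by overlay with the rhodamine 123 and Hoechst channels. Bright-field images were also taken.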

[3] = Drug uptake in mitochondria of human A2780 cells at 200 nM after 24 hrs by rhodamine 123 staining based fluorescence microscopy; type: ADME; settings: a2780, 24 h, 0.2 µM; summary of the method: as §2
A2780 [4] = assay: Induction of apoptosis in human A2780 cells assessed as crescent-shaped nuclei at 200 nM after 24 hrs by Hoechst 33342 staining based fluorescence microscopy; type: functional, cell-based
A2780 [5] = assay: Induction of apoptosis in human A2780 cells assessed as incipient membrane blebbing at 200 nM after 24 hrs; type: functional, cell-based

Row | Compound | EC50 (FaDu) [µM] | EC50 (A2780 [1]) [µM] | EC50 (HT-29) [µM] | EC50 (MCF7) [µM] | EC50 (NIH3T3) [µM] | EC50 (SW-1736) [µM] | Drug uptake [2] | Drug uptake [3] | Activity (A2780 [4]) | Activity (A2780 [5])
1 | CCN(CC)c1ccc2c(-c3ccccc3C(=O)O[C@H]3CC[C@]4(C)[C@H]5CC=C6[C@@H]7[C@@H](C)[C@H](C)CC[C@]7(C(=O)OCc7ccccc7)CC[C@@]6(C)[C@]5(C)CC[C@H]4C3(C)C)c3ccc(=[N+](CC)CC)cc-3oc2c1 | 15.8 | 10.1 | 11.4 | 13.8 | 15.4 | 12.7 | – | – | – | –
2 | CCN(CC)c1ccc2c(-c3ccccc3C(=O)O[C@H]3CC[C@]4(C)[C@H]5CC=C6[C@@H]7CC(C)(C)CC[C@]7(C(=O)OCc7ccccc7)CC[C@@]6(C)[C@]5(C)CC[C@H]4C3(C)C)c3ccc(=[N+](CC)CC)cc-3oc2c1 | 9.12 | 3.35 | 8.9 | 9.4 | 11.2 | 9.05 | – | – | – | –
3 | CCN(CC)c1ccc2c(-c3ccccc3C(=O)O[C@H]3CC[C@]4(C)[C@H]5CC=C6[C@@H]7CC(C)(C)CC[C@]7(C(=O)NCc7ccccc7)CC[C@@]6(C)[C@]5(C)CC[C@H]4C3(C)C)c3ccc(=[N+](CC)CC)cc-3oc2c1 | 0.5 | 0.32 | 0.46 | 0.36 | 0.4 | 0.27 | – | – | – | –
4 | C=C(C)[C@@H]1CC[C@]2(C(=O)OC)CC[C@]3(C)[C@H](CC[C@@H]4[C@@]5(C)CC[C@H](OC(=O)c6ccccc6-c6c7ccc(=[N+](CC)CC)cc-7oc7cc(N(CC)CC)ccc67)C(C)(C)[C@@H]5CC[C@]43C)[C@H]12 | 1.29 | 0.42 | 0.61 | 0.81 | 1.77 | 0.74 | – | – | – | –
5 | CCN(CC)c1ccc2c(-c3ccccc3C(=O)O[C@H]3CC[C@]4(C)[C@H]5CC=C6[C@@H]7[C@@H](C)[C@H](C)CC[C@]7(C(=O)NCc7ccccc7)CC[C@@]6(C)[C@]5(C)CC[C@H]4C3(C)C)c3ccc(=[N+](CC)CC)cc-3oc2c1 | 0.44 | 0.34 | 0.45 | 0.3 | 0.37 | 0.24 | – | – | – | –
6 | C=C(C)[C@@H]1CC[C@]2(C(=O)OCc3ccccc3)CC[C@]3(C)[C@H](CC[C@@H]4[C@@]5(C)CC[C@H](OC(=O)c6ccccc6-c6c7ccc(=[N+](CC)CC)cc-7oc7cc(N(CC)CC)ccc67)C(C)(C)[C@@H]5CC[C@]43C)[C@H]12 | 7.59 | 3.36 | 5.33 | 5.05 | 8.04 | 6.43 | – | – | – | –
7 | CCN(CC)c1ccc2c(-c3ccccc3C(=O)O[C@H]3CC[C@]4(C)[C@H]5CC=C6[C@@H]7CC(C)(C)CC[C@]7(C(=O)OC)CC[C@@]6(C)[C@]5(C)CC[C@H]4C3(C)C)c3ccc(=[N+](CC)CC)cc-3oc2c1 | 1.99 | 1.14 | 2.75 | 2.31 | 2.63 | 1.76 | – | – | – | –
8 | CCN(CC)c1ccc2c(-c3ccccc3C(=O)O[C@H]3CC[C@]4(C)[C@H]5C(=O)C=C6[C@@H]7C[C@@](C)(C(=O)OC)CC[C@]7(C)CC[C@@]6(C)[C@]5(C)CC[C@H]4C3(C)C)c3ccc(=[N+](CC)CC)cc-3oc2c1 | 0.19 | 0.08 | 0.15 | 0.18 | 0.2 | 0.15 | – | – | – | –
9 | C=C(C)[C@@H]1CC[C@]2(C(=O)NCc3ccccc3)CC[C@]3(C)[C@H](CC[C@@H]4[C@@]5(C)CC[C@H](OC(=O)c6ccccc6-c6c7ccc(=[N+](CC)CC)cc-7oc7cc(N(CC)CC)ccc67)C(C)(C)[C@@H]5CC[C@]43C)[C@H]12 | 0.54 | 0.31 | 0.53 | 0.47 | 0.54 | 0.45 | – | – | – | –
10 | CCN(CC)c1ccc2c(-c3ccccc3C(=O)O[C@H]3CC[C@]4(C)[C@H]5C(=O)C=C6[C@@H]7C[C@@](C)(C(=O)NCc8ccccc8)CC[C@]7(C)CC[C@@]6(C)[C@]5(C)CC[C@H]4C3(C)C)c3ccc(=[N+](CC)CC)cc-3oc2c1.[Cl-] | 0.06 | 0.02 | 0.06 | 0.04 | 0.08 | 0.04 | Not Active | Active | Active | Active
11 | CCN(CC)c1ccc2c(-c3ccccc3C(=O)O[C@H]3CC[C@]4(C)[C@H]5CC=C6[C@@H]7[C@@H](C)[C@H](C)CC[C@]7(C(=O)OC)CC[C@@]6(C)[C@]5(C)CC[C@H]4C3(C)C)c3ccc(=[N+](CC)CC)cc-3oc2c1 | 1.96 | 1.75 | 1.85 | 1.83 | 1.84 | 1.72 | – | – | – | –
12 | CCN(CC)c1ccc2c(-c3ccccc3C(=O)O[C@H]3CC[C@]4(C)[C@H]5C(=O)C=C6[C@@H]7C[C@@](C)(C(=O)OCc8ccccc8)CC[C@]7(C)CC[C@@]6(C)[C@]5(C)CC[C@H]4C3(C)C)c3ccc(=[N+](CC)CC)cc-3oc2c1 | 1.54 | 0.9 | 1.42 | 1.47 | 1.28 | 1.13 | – | – | – | –
